{"data": "Experimental data collected from several papers", "technique": "competition with immobilised ligand", "RPS6KA4 N-terminal kinase domain": "Ribosomal protein S6 kinase alpha-4, N-terminal kinase domain (RPS6KA4, Homo sapiens, UniProt O75676)", "RPS6KA4 C-terminal kinase domain": "Ribosomal protein S6 kinase alpha-4, C-terminal kinase domain (RPS6KA4, Homo sapiens, UniProt O75676)", "note": "Compare with care: the assays were run in different laboratories."}
{"Compound": "COc1cnc(Nc2cccc(S(N)(=O)=O)c2)nc1N1CCN(c2ccccc2)CC1", "target": "RPS6KA4 N-terminal kinase domain", "observed": "binding", "tested at": "1 µM", "remaining binding [%]": 94}
{"Compound": "C[C@@H](c1ccc(-n2cnc3c(N)ncnc32)cc1)N1CCc2nn(C)c(Cc3ccccc3)c2C1=O", "target": "RPS6KA4 C-terminal kinase domain", "observed": "binding", "tested at": "0.1 µM", "remaining binding [%]": 84}
{"Compound": "C[C@@]1(Cc2ccc(C#N)cc2)C(=O)N(c2cc(Cl)cc(Cl)c2)c2ncc(C(=O)NC3(c4nc(C5CCC5)no4)CC3)n21", "target": "RPS6KA4 C-terminal kinase domain", "observed": "cell-free assay", "tested at": "1 µM", "remaining binding [%]": 100}
{"Compound": "Cc1cnc(Nc2ccc(C(=O)N3CCC(N4CCCC4)CC3)cc2)nc1-c1cc2ccccc2s1", "target": "RPS6KA4 C-terminal kinase domain", "observed": "binding", "tested at": "1 µM", "remaining binding [%]": 3.8}
{"Compound": "O=C(Nc1cccnn1)N1CC(C/C=C/c2cncc(Oc3ccc(C(F)(F)F)cn3)n2)C1", "target": "RPS6KA4 N-terminal kinase domain", "observed": "cell-free assay", "tested at": "1 µM", "remaining binding [%]": 100}
{"Compound": "C[C@@H]1CCN(c2nccc(-c3cnn4ncccc34)n2)C1", "target": "RPS6KA4 C-terminal kinase domain", "observed": "binding", "tested at": "1 µM", "remaining binding [%]": 58}
{"Compound": "O=C(NCCCN1CCOCC1)c1ccc(Nc2ncc(Cl)c(-c3ccc(Cl)s3)n2)cc1", "target": "RPS6KA4 C-terminal kinase domain", "observed": "binding", "tested at": "1 µM", "remaining binding [%]": 26}
{"Compound": "Nc1ncc2c(n1)-c1c([nH]c3ccc(C#CC4CC4)cc13)CCCC2", "target": "RPS6KA4 N-terminal kinase domain", "observed": "binding", "tested at": "1 µM", "remaining binding [%]": 88}
{"Compound": "FC(F)(F)Oc1cccc(-c2cnc3ccc(-c4ccncc4)nn23)c1", "target": "RPS6KA4 N-terminal kinase domain", "observed": "binding", "tested at": "5 µM", "remaining binding [%]": 97}
{"Compound": "COc1ccc2c(c1)O[C@@H](c1ccc(OC)c(OC)c1)C[C@H]2NC(=O)C1(c2ccc3c(c2)OC(F)(F)O3)CC1", "target": "RPS6KA4 C-terminal kinase domain", "observed": "cell-free assay", "tested at": "1 µM", "remaining binding [%]": 81}
{"Compound": "c1cncc(-c2cccc(Nc3nccc(NC4CCCCC4)n3)c2)c1", "target": "RPS6KA4 N-terminal kinase domain", "observed": "binding", "tested at": "10 µM", "remaining binding [%]": 78}
{"Compound": "O=C(c1ccc(Nc2ncc(Cl)c(-c3ccc(Cl)s3)n2)cc1)N1CCC(N2CCCC2)CC1", "target": "RPS6KA4 C-terminal kinase domain", "observed": "binding", "tested at": "1 µM", "remaining binding [%]": 18}
{"Compound": "CN(C)c1ncc(F)c(-c2cnn3ncccc23)n1", "target": "RPS6KA4 N-terminal kinase domain", "observed": "binding", "tested at": "1 µM", "remaining binding [%]": 89}
{"Compound": "C=CC(=O)N1CCC(C(=O)NCC(=O)N2CCN(c3nc(-c4cnc(N)nc4C(F)F)nc(N4CCOCC4)n3)CC2)CC1", "target": "RPS6KA4 C-terminal kinase domain", "observed": "binding", "tested at": "1 µM", "remaining binding [%]": 100}
{"Compound": "CSc1cccnc1N1CCN(Cc2nc3ccccc3[nH]2)CC1", "target": "RPS6KA4 N-terminal kinase domain", "observed": "cell-free assay", "tested at": "1 µM", "remaining binding [%]": 94}
{"Compound": "Cc1cnn2ncc(-c3ccnc(N(C)C)n3)c2c1", "target": "RPS6KA4 N-terminal kinase domain", "observed": "binding", "tested at": "1 µM", "remaining binding [%]": 97}
{"Compound": "O=C(c1ccc(Nc2nccc(-c3cc4ccccc4s3)n2)cc1)N1CCC(N2CCCC2)CC1", "target": "RPS6KA4 C-terminal kinase domain", "observed": "binding", "tested at": "1 µM", "remaining binding [%]": 14}
{"Compound": "Cc1c(NC(=O)c2cc(C(N)=O)nc3cc(F)ccc23)c(C(F)(F)F)nn1Cc1ccc(C#N)cc1", "target": "RPS6KA4 C-terminal kinase domain", "observed": "cell-free assay", "tested at": "1 µM", "remaining binding [%]": 85}
{"Compound": "CCN1CCN(Cc2ccc(C(=O)Nc3ccc(C)c(Oc4ccc5c(c4)CC(=O)N5)c3)cc2C(F)(F)F)CC1", "target": "RPS6KA4 N-terminal kinase domain", "observed": "binding", "tested at": "1 µM", "remaining binding [%]": 100}
{"Compound": "F[C@@H]1CCN(c2nccc(-c3cnn4ncccc34)n2)C1", "target": "RPS6KA4 C-terminal kinase domain", "observed": "binding", "tested at": "1 µM", "remaining binding [%]": 92}
{"Compound": "Cc1c(C(=O)O)cc(-c2ccc(C3CCNCC3)cc2)c2ccc(-c3ccc(C(F)(F)F)cc3)cc12", "target": "RPS6KA4 N-terminal kinase domain", "observed": "binding", "tested at": "1 µM", "remaining binding [%]": 88}
{"Compound": "O=C(NCCCN1CCOCC1)c1ccc(Nc2nccc(-c3cc4ccccc4s3)n2)cc1", "target": "RPS6KA4 N-terminal kinase domain", "observed": "binding", "tested at": "1 µM", "remaining binding [%]": 100}
{"Compound": "CN(C(=O)c1ccccc1)c1cc(N(C)c2ccc3c(c2)CCc2ccc(C(=O)NCCN4CCOCC4)cc2C3=O)ccc1F", "target": "RPS6KA4 N-terminal kinase domain", "observed": "cell-free assay", "tested at": "1 µM", "remaining binding [%]": 59}
{"Compound": "COc1ncc2cc3ccccc3nc2c1C#N", "target": "RPS6KA4 N-terminal kinase domain", "observed": "cell-free assay", "tested at": "5 µM", "remaining binding [%]": 94}
{"Compound": "COc1cnc(Nc2cccc(S(N)(=O)=O)c2)nc1N1CCN(c2ccccc2)C(=O)C1", "target": "RPS6KA4 C-terminal kinase domain", "observed": "binding", "tested at": "1 µM", "remaining binding [%]": 100}
{"Compound": "CN(CCCC(F)(F)F)c1nccc(-c2cnn3ncccc23)n1", "target": "RPS6KA4 C-terminal kinase domain", "observed": "binding", "tested at": "1 µM", "remaining binding [%]": 100}
{"Compound": "O=C(c1ccc(Nc2ncc(Cl)c(-c3cc4ccccc4s3)n2)cc1)N1CCC(N2CCCC2)CC1", "target": "RPS6KA4 C-terminal kinase domain", "observed": "binding", "tested at": "1 µM", "remaining binding [%]": 13}
{"Compound": "O=C(Nc1c[nH]nc1C(=O)NC1CCNCC1)c1cc(F)cc(F)c1", "target": "RPS6KA4 N-terminal kinase domain", "observed": "binding", "tested at": "1 µM", "remaining binding [%]": 100}
{"Compound": "COc1ccnn2ncc(-c3ccnc(N(C)C)n3)c12", "target": "RPS6KA4 N-terminal kinase domain", "observed": "binding", "tested at": "1 µM", "remaining binding [%]": 97}
{"Compound": "CNC(=O)[C@@H]1CC[C@@H](n2c(-c3ccc4cnccc4c3)nc3ccc(C(=O)NCc4cccc(C(N)=O)c4)cc32)C1", "target": "RPS6KA4 C-terminal kinase domain", "observed": "binding", "tested at": "1 µM", "remaining binding [%]": 99}
{"Compound": "O=C(NCC1CCOCC1)c1n[nH]cc1NC(=O)c1c(F)cccc1F", "target": "RPS6KA4 N-terminal kinase domain", "observed": "binding", "tested at": "1 µM", "remaining binding [%]": 95}
{"Compound": "CNCc1ccccc1-c1csc([C@@H](C)Nc2nc(C)nc3cc(OC)c(OC)cc23)c1", "target": "RPS6KA4 N-terminal kinase domain", "observed": "cell-free assay", "tested at": "1 µM", "remaining binding [%]": 100}
{"Compound": "c1cnn2ncc(-c3ccnc(N4CCC45COC5)n3)c2c1", "target": "RPS6KA4 N-terminal kinase domain", "observed": "binding", "tested at": "1 µM", "remaining binding [%]": 91}
